In ChEMBL document CHEMBL1177676, “Synthesis and biological evaluation of cytotoxic activity of novel anthracene L-rhamnopyranosides” (Bioorg Med Chem, 2010):
pIC50: −log10 of the molar value. Activity calls are given as the source filed them. No cut-off for these calls is given here.

Columns and labels:
KB = assay: Cytotoxicity against human KB cells after 72 hrs by MTT assay; format: functional, cell-based
[1] = biological target: DNA topoisomerase 2-alpha (Homo sapiens) (UniProt P11388); assay: Inhibition of DNA topoisomerase 2 alpha assessed as ATP-dependent decatenation of DNA in cell free system
HL-60 = assay: Cytotoxicity against human HL60 cells after 72 hrs by MTT assay; format: functional, cell-based; settings: HL-60, 72 h
In short: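 Leukemia cells seeded in 96-well plates and exposed in triplicate to graded compound concentrations for 72 h at 37 °C. Viability was read by MTT. IC50 was derived by the Logit method from at least three independent experiments.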

MDA-MB-231 = assay: Cytotoxicity against human MDA-MB-231 cells after 72 hrs by MTT assay; format: functional, cell-based; settings: MDA-MB-231, 72 h

DNA topoisomerase 2-alpha (Homo sapiens), sequence (P11388 whole entry): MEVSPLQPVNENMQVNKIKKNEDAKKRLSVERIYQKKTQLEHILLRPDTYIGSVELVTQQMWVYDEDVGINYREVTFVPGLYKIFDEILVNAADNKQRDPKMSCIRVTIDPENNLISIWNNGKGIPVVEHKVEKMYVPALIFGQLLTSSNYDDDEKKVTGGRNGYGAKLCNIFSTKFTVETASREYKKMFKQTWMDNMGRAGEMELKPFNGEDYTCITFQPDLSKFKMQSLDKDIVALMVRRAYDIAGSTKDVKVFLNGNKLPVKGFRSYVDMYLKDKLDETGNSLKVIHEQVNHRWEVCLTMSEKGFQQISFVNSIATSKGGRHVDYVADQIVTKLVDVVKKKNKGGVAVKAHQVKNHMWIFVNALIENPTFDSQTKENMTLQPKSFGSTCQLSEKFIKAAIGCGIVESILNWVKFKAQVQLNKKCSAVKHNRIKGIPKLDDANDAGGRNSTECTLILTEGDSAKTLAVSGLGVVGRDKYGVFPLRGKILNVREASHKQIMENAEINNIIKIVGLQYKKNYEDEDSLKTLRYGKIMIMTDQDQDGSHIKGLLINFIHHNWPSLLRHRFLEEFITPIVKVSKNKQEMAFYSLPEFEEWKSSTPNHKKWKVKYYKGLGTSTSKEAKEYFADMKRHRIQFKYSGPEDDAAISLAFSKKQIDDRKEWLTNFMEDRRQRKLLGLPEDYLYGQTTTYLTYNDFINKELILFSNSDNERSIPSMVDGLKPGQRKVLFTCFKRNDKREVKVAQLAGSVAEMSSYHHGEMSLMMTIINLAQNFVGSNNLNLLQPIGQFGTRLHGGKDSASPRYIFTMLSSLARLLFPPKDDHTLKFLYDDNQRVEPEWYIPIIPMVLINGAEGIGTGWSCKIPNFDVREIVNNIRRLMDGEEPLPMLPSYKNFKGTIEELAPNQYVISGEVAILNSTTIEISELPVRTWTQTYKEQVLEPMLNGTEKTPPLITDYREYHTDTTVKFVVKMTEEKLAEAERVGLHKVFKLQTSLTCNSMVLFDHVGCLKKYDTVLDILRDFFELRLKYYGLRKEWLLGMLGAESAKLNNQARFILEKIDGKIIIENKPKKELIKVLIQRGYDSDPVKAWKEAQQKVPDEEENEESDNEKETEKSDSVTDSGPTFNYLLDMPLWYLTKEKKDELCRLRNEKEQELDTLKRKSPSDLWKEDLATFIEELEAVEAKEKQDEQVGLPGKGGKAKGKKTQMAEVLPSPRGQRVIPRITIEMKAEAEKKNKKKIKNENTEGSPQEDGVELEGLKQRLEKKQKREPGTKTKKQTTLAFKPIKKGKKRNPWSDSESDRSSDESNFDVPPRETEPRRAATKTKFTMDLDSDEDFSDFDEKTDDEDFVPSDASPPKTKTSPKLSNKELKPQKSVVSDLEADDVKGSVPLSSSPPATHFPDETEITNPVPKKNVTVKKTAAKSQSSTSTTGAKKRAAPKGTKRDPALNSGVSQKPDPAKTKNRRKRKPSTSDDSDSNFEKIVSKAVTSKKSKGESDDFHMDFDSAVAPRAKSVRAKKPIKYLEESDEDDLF

Structure (SMILES)	pIC50 (KB)	inhibition [1]	pIC50 (HL-60)	pIC50 (MDA-MB-231)
CC(=O)O[C@@H]1[C@@H](O[C@@H]2O[C@@H](C)[C@H](O)[C@@H](OC(C)=O)[C@H]2OC(C)=O)[C@H](C)O[C@@H](Oc2cc(O)c3c(c2)C(=O)c2cc(C)cc(O)c2C3=O)[C@@H]1OC(C)=O	5.08	Active	4.93	< 4.70
CC(=O)O[C@@H]1[C@@H](OC(C)=O)[C@@H](O)[C@H](Oc2cc(O)c3c(c2)C(=O)c2cc(C)cc(O)c2C3=O)O[C@H]1C	< 4.70		< 4.70	5.92
Cc1cc(O)c2c(c1)C(=O)c1cc(O)cc(O)c1C2=O [EMODIN]	< 4.70		< 4.70	< 4.70
COc1cc(C)cc2c1C(=O)c1c(OC)cc(O[C@@H]3O[C@@H](C)[C@H](O)[C@@H](OC(C)=O)[C@H]3OC(C)=O)cc1C2=O	< 4.70		< 4.70	< 4.70
CC(=O)O[C@@H]1[C@@H](O)[C@@H](O)[C@H](Oc2cc(O)c3c(c2)C(=O)c2cc(C)cc(O)c2C3=O)O[C@H]1C	< 4.70	Active	< 4.70	5.10
CC(=O)O[C@@H]1[C@@H](O)[C@H](C)O[C@@H](Oc2cc(O)c3c(c2)C(=O)c2cc(C)cc(O)c2C3=O)[C@@H]1OC(C)=O	5.96	Active	5.44	< 4.70
CC(=O)Oc1cc(C)cc2c1C(=O)c1c(OC(C)=O)cc(O[C@@H]3O[C@@H](C)[C@H](OC(C)=O)[C@@H](OC(C)=O)[C@H]3OC(C)=O)cc1C2OC(C)=O (mixture of isomers)	5.96	Active	5.82	5.77
CCCC(=O)O[C@@H]1[C@@H](O)[C@H](C)O[C@@H](Oc2cc(O)c3c(c2)C(=O)c2cc(C)cc(O)c2C3=O)[C@@H]1OC(=O)CCC	< 4.70		< 4.70	< 4.70
CC(=O)OC1c2cc(C)cc(O)c2C(=O)c2c(O)cc(O[C@@H]3O[C@@H](C)[C@H](O)[C@@H](OC(C)=O)[C@H]3OC(C)=O)cc21 (mixture of isomers)	6.52		6.10	6.40
CC(=O)O[C@@H]1[C@@H](O)[C@@H](OC(C)=O)[C@H](Oc2cc(O)c3c(c2)C(=O)c2cc(C)cc(O)c2C3=O)O[C@H]1C	< 4.70		< 4.70	< 4.70
